{"source": "paper PMC6925336", "about": "(European journal of pharmaceutical sciences : official …, 2019)", "key": {"[1]": {"assay": "Plasma protein binding by equilibrium dialysis", "type": "in vitro ADME, mouse", "method_in_brief": "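Equilibrium dialysis. CD-1 mouse plasma (sodium heparin) was spiked at final 2–2000 ng/ml (eight levels), in triplicate, against blank Ringer's solution. Rotated at 37°C for 24 h, then both sides sampled. Fraction unbound = buffer-side concentration / plasma-side total concentration.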"}, "[2]": {"assay": "Plasma pharmacokinetic study, 10 mg/kg SQ, population model", "type": "in vivo, CD-1 nude mice bearing G3MB", "conditions": "for AUC: Model-derived AUCplasma, total plasma", "method_in_brief": "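Nine female CD-1 nude mice carrying orthotopic mouse G3MB cells (enrolled at ~1×10^7 photons/sec) got 10 mg/kg SQ in 20% w/v Captisol. Population design: 2–3 samples per mouse up to 24 h, […]. Plasma assayed by LC-MS/MS. Fit with a two-compartment model with first-order absorption and linear elimination (apparent parameters); FOCE with interaction; log-normal inter-individual variability.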"}, "[3]": {"assay": "Cerebral microdialysis, tumor ECF, mice bearing G3MB", "type": "in vivo, CD-1 nude mice bearing G3MB", "method_in_brief": "(§1)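 Female CD-1 nude mice, non-tumor-bearing (N=7) or with cortical G3MB implants enrolled at ~1×10^7 photons/sec (N=8). Stereotactic cortical guide cannula; 1 mm probe (38 kDa MWCO) perfused with Ringer's at 0.5 µl/min, 1 h equilibration. Single 10 mg/kg SQ dose. Hourly dialysate to 24 h; plasma at 0.25, 6.5 and 24 h. LC-MS/MS. Unbound ECF = dialysate/probe recovery. Population PK model gave per-mouse AUCs and ECF rate constants.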"}, "[4]": {"assay": "Cerebral microdialysis, brain ECF, non-tumor bearing", "type": "in vivo, CD-1 nude mice (non-tumor bearing)", "conditions": "10 mg/kg SQ", "method_in_brief": "as §1"}, "[5]": {"assay": "Plasma pharmacokinetic study, 20 mg/kg IV, PK/PD model", "type": "in vivo, CD-1 nude mice bearing G3MB", "conditions": "plasma model re-estimated with 20 mg/kg IV data", "method_in_brief": "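Nine female CD-1 nude mice with orthotopic G3MB (~1×10^7 photons/sec) got 20 mg/kg prexasertib mesylate IV in 20% w/v Captisol. Sparse sampling: 2–3 plasma samples per mouse to 24 h, LC-MS/MS.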"}, "pCHK1 S345": {"test_system": "pCHK1 S345", "assay": "Pharmacodynamic study, immunohistochemistry of G3MB tumor tissue: pCHK1 S345", "type": "in vivo, mice bearing G3MB", "method_in_brief": "(§2)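 G3MB-bearing mice (N=21), enrolled at ~1×10^7 photons/sec, were randomized to vehicle or one 20 mg/kg IV bolus. Brains were harvested pre-dose and at 1, 2, 6 and 24 h post-dose and fixed in paraformaldehyde. Immunohistochemistry was done for pCHK1 S345, γ-H2AX and cleaved caspase-3. Scanned slides were quantified as percent positive-staining cells.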"}, "γ-H2AX": {"test_system": "γ-H2AX", "assay": "Pharmacodynamic study, immunohistochemistry of G3MB tumor tissue: γ-H2AX", "type": "in vivo, mice bearing G3MB", "method_in_brief": "as §2"}, "cleaved caspase-3": {"test_system": "cleaved caspase-3", "type": "in vivo, mice bearing G3MB", "conditions": "20 mg/kg IV single dose, at 24 hours post-dose; not statistically significant", "method_in_brief": "as §2"}, "[6]": {"conditions": "adult patients, recommended phase II dosage of 105 mg/m^2; ref Hong et al., 2016; cited from earlier work"}, "[7]": {"conditions": "10 mg/kg SQ, apparent parameter"}, "[8]": {"conditions": "10 mg/kg SQ, ECF model, G3MB mice"}, "[9]": {"conditions": "PK/PD model, fixed based upon a sensitivity analysis"}}, "note": "Values joined by “and” are separate entries in the source; they are usually repeats but may differ in a detail not shown here. Equal values may be shown once.", "data": [{"smiles": "COc1cccc(OCCCN)c1-c1cc(Nc2cnc(C#N)cn2)n[nH]1", "note": "[prexasertib, 5-(5-[2-(3-Aminopropoxy)-6-methoxyphenyl]-1H-pyrazol-3-yl}amino)pyrazine-2-carbonitrile methanesulfonate hydrate]", "values": [{"measurement": "Binding to the dialysis membrane of the Equilibrium Dialyzer plate", "setting": "[1]", "value": "negligibly bound"}, {"measurement": "fraction unbound at 24 h", "setting": "[1]; CD-1, mouse, plasma", "value": 0.11}, {"measurement": "CL, plasma (central) clearance, estimate (RSE%)", "setting": "[2]; [7]", "value": "5.64 (4.3%) l/h/kg"}, {"measurement": "Q, tissue (peripheral) clearance, estimate (RSE%)", "setting": "[2]; [7]", "value": "0.58 (13%) l/h/kg"}, {"measurement": "Vc, plasma (central) volume, estimate (RSE%)", "setting": "[2]; [7]", "value": "1.81 (18%) l/kg"}, {"measurement": "Vp, tissue (peripheral) volume, estimate (RSE%)", "setting": "[2]; [7]", "value": "3.42 (8.0%) l/kg"}, {"measurement": "ka, absorption rate constant, estimate (RSE%)", "setting": "[2]; 10 mg/kg SQ, plasma population model", "value": "1.07 (12%) h^−1"}, {"measurement": "half-life", "setting": "[2]; female, CD-1 nude, mouse, plasma, subcutaneous, 10 mg/kg", "value": 4.5, "unit": "h"}, {"measurement": "AUC", "setting": "[2]; female, CD-1 nude, mouse, plasma, subcutaneous, 10 mg/kg, 0−∞ (mean ± SD), 10 mg/kg SQ", "value": "1820 ± 462", "unit": "ng·h/mL"}, {"measurement": "AUC", "setting": "[2]; female, CD-1 nude, mouse, plasma, subcutaneous, 10 mg/kg, 0−∞, range, 10 mg/kg SQ", "value": "1460 to 2880", "unit": "ng·h/mL"}, {"measurement": "kb45, peripheral rate constant, estimate (RSE%)", "setting": "[3]; [8]", "value": "0.39 (24%) h^−1"}, {"measurement": "kb54, peripheral rate constant, estimate (RSE%)", "setting": "[3]; [8]", "value": "0.05 (41%) h^−1"}, {"measurement": "Time of maximum tumor ECF concentrations post-dose", "setting": "[3]; 10 mg/kg SQ, mice bearing G3MB", "value": 1, "unit": "h"}, {"measurement": "Unbound AUCECF (mean ± SD)", "setting": "[3]; 10 mg/kg SQ, tumor ECF, tumor-bearing mice, at 24 hours post-dose", "value": "47.3 ± 17", "unit": "ng·h/mL"}, {"measurement": "Kp uu", "setting": "[3]; CD-1 nude, mouse, tumor ECF (microdialysate) / unbound plasma, subcutaneous, 10 mg/kg", "value": "0.17 ± 0.08"}, {"measurement": "θNTB on CLef, proportional shift for NTB mice, estimate (RSE%)", "setting": "[4]; ECF model", "value": "2.20 (38%)"}, {"measurement": "θNTB on CLin, proportional shift for NTB mice, estimate (RSE%)", "setting": "[4]; ECF model", "value": "0.93 (45%)"}, {"measurement": "θNTB on kb45, proportional shift for NTB mice, estimate (RSE%)", "setting": "[4]; ECF model", "value": "5.90 (77%)"}, {"measurement": "θNTB on kb54, proportional shift for NTB mice, estimate (RSE%)", "setting": "[4]; ECF model", "value": "17.9 (32%)"}, {"measurement": "Time of maximum brain ECF concentrations post-dose", "setting": "[4]; NTB mice", "value": 1, "unit": "h"}, {"measurement": "AUCplasma of unbound prexasertib (mean ± SD)", "setting": "[4]; NTB mice, at 24 hours post-dose, from total exposure and FU", "value": "271 ± 23", "unit": "ng·h/mL"}, {"measurement": "Unbound AUCECF (mean ± SD)", "setting": "[4]; brain ECF, NTB mice, at 24 hours post-dose", "value": "24.8 ± 11.8 ng·h/mL and 24.8 ng·h/mL"}, {"measurement": "CL, plasma clearance, estimate (RSE%)", "setting": "[5]", "value": "6.03 (8.0%) l/h/kg"}, {"measurement": "Q, tissue (peripheral) clearance, estimate (RSE%)", "setting": "[5]", "value": "0.807 (10%) l/h/kg"}, {"measurement": "Vc, plasma volume, estimate (RSE%)", "setting": "[5]", "value": "2.67 (13%) l/kg"}, {"measurement": "Vp, tissue (peripheral) volume, estimate (RSE%)", "setting": "[5]", "value": "3.79 (6.0%) l/kg"}, {"measurement": "ka, absorption rate constant, estimate (RSE%)", "setting": "[5]", "value": "1.16 (10%) h^−1"}, {"measurement": "Time of peak induction of pCHK1 S345 after the dose", "setting": "pCHK1 S345; 20 mg/kg IV single dose", "value": 2, "unit": "hours"}, {"measurement": "Time pCHK1 S345 stayed above baseline after the dose", "setting": "pCHK1 S345; 20 mg/kg IV single dose", "value": "at least 6 hours"}, {"measurement": "Peak in pCHK1 S345 nuclear staining", "setting": "pCHK1 S345; 20 mg/kg IV single dose, at 2 hours", "value": 2.2, "unit": "fold"}, {"measurement": "EC50 at 20 mg/kg", "setting": "pCHK1 S345; Mus musculus, iv, read-out: pCHK1 S345 EC50, prexasertib ECF concentration for 50% stimulation of maximum function of kin, estimate (RSE%), PK/PD model, 20 mg/kg IV, tumor ECF, preliminary", "value": 0.0102, "unit": "µg/mL"}, {"measurement": "pCHK1 S345 EC50, prexasertib ECF concentration for 50% stimulation of maximum function of kin, estimate (RSE%)", "setting": "pCHK1 S345; PK/PD model, 20 mg/kg IV, tumor ECF, preliminary, 20 mg/kg", "value": "10.15 (26.5%) ng/ml"}, {"measurement": "pCHK1 S345 Emax, maximum extent of stimulation", "setting": "pCHK1 S345; [9]", "value": "2.0 (-)"}, {"measurement": "Time of peak induction of γ-H2AX after the dose", "setting": "γ-H2AX; 20 mg/kg IV single dose", "value": 2, "unit": "h"}, {"measurement": "Time γ-H2AX was elevated above baseline", "setting": "γ-H2AX; 20 mg/kg IV single dose", "value": "at least 6 hours"}, {"measurement": "pH2Ax Emax, maximum extent of stimulation", "setting": "γ-H2AX; [9]", "value": "5.0 (-)"}, {"measurement": "Increase of cleaved caspase-3", "setting": "cleaved caspase-3", "value": 1.4, "unit": "fold"}, {"measurement": "Plasma exposure AUCplasma, 0−∞ (mean ±SD)", "setting": "[6]", "value": "2410 ± 1229", "unit": "ng·h/mL"}]}]}
